Experiments:
G-361 = experiment: Antitumor activity against human G361 cells after 72 hrs by Calcein AM assay; type: functional, cell-based; conditions: G-361, 72 h
Summary of the method: (§1)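 Cells grown in DMEM at 37 °C under 5% CO2. Compounds added after 12 h preincubation in 96-well plates, final 0.5-170 μM, with 0.6% final DMSO, then 72 h exposure. Viable cells stained with Calcein AM for 1 h and read at 485/538 nm. IC50 (concentration lethal to 50% of cells) taken from dose-response curves. Run in quadruplicate.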

[1] = Cytotoxicity against mouse NIH 3T3 cells after 72 hrs by Calcein AM assay; type: cell-based; conditions: NIH3T3, 72 h; summary of the method: as §1
Amaranthus [2] = experiment: Cytokinin activity in Amaranthus cotyledons assessed as dark induction of betacyanin synthesis at 0.01 mmol/L relative to 6-Benzylaminopurine; type: functional
Summary of the method: (§2)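 Dark induction of betacyanin in excised Amaranthus cotyledons. DMSO stock brought to 10^-3 M in water, diluted into assay medium (DMSO ≤0.2%). Tested over 10^-4 to 10^-8 M, five replicates per concentration, assay repeated at least three times. Response at the optimal concentration expressed relative to BAP at its optimum (set to 100).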

Triticum aestivum = experiment: Cytokinin activity in wheat assessed as retention of chlorophyll in excised wheat leaves at 0.1 mmol/L relative to 6-Benzylaminopurine by senescence assay; type: functional
Summary of the method: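 Senescence assay measuring chlorophyll retention in excised wheat leaves. DMSO stocks brought to 10^-3 M with water, then diluted in assay medium to a final DMSO of at most 0.2%. Concentrations 10^-4 to 10^-8 M, quintuplicate, repeated at least three times. Response at the optimal concentration normalised to BAP optimum = 100.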

Nicotiana tabacum [3] = experiment: Cytokinin activity in tobacco assessed as stimulation of callus growth at 0.01 mmol/L relative to 6-Benzylaminopurine; type: functional
Summary of the method: (§3)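 Stimulation of tobacco callus growth. Compounds dissolved in DMSO, brought to 10^-3 M in water and diluted into medium (DMSO ≤0.2%). Range 10^-4 to 10^-8 M, five replicates per concentration, at least three independent repeats. Activity at the optimal concentration given relative to BAP's optimal response, taken as 100.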

[4] = molecular target: T1, Histidine kinase 3 (Arabidopsis thaliana) (UniProt Q9C5U1); experiment: Activation of Arabidopsis thaliana AHK3 cytokinin receptor relative to trans-zeatin; design: concentration or dose not given beside the values
T1 sequence (whole entry): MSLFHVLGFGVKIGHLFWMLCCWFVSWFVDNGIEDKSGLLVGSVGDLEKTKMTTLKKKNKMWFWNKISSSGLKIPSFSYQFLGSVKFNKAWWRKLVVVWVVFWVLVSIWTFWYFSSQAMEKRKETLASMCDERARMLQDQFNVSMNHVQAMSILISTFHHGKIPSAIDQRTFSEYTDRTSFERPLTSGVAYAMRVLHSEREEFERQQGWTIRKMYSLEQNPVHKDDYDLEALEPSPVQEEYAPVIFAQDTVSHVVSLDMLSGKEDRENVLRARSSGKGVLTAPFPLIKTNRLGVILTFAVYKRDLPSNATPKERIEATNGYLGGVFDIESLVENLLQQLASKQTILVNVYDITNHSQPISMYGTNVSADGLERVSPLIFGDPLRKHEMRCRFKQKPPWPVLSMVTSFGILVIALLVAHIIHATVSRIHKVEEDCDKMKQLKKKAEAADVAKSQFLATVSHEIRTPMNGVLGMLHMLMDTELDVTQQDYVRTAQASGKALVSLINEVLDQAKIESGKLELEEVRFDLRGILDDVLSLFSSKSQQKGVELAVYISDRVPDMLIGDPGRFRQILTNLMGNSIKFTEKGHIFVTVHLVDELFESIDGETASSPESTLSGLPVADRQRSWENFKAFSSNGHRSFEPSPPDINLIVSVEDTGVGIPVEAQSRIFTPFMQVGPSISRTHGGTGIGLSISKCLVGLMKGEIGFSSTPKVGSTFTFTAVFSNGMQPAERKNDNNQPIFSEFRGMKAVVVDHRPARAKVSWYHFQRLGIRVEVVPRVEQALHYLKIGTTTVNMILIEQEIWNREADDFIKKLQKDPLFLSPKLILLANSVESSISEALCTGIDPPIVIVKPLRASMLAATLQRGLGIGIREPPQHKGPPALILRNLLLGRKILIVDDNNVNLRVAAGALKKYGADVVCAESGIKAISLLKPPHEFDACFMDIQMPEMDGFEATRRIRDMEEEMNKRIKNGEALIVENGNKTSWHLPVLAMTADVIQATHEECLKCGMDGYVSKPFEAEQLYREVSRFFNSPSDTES
Summary of the method: (§4)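 E. coli KMI001 carrying pSTV28-AHK3 or pIN-III-AHK4, precultured overnight at 25 °C in M9 + 0.1% casamino acids to OD600 ~1. Diluted 1:600, compound or solvent added, then incubated at 25 °C for 28 h (AHK3) or 17 h (CRE1/AHK4). Supernatant incubated with 4-methylumbelliferyl β-D-galactoside for 1 h at 37 °C and stopped with Na2CO3. Fluorescence read at 365/460 nm. β-galactosidase expressed as nmol 4-MU × OD600⁻¹ × h⁻¹.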

[5] = molecular target: Histidine kinase 4 (Arabidopsis thaliana) (UniProt Q9C5U0); experiment: Activation of Arabidopsis thaliana CRE1/AHK4 cytokinin receptor relative to trans-zeatin; design: concentration or dose not given beside the values; summary of the method: as §4
HOS = experiment: Antitumor activity against human HOS cells after 72 hrs by Calcein AM assay; type: functional, cell-based; summary of the method: as §1
K562 = experiment: Antitumor activity against human K562 cells after 72 hrs by Calcein AM assay; type: functional, cell-based; conditions: K562, 72 h; summary of the method: as §1
[6] = Antitumor activity against human MCF cells after 72 hrs by Calcein AM assay; type: functional, cell-based; summary of the method: as §1
CCRF-CEM = experiment: Antitumor activity against human CEM cells after 72 hrs by Calcein AM assay; type: functional, cell-based; summary of the method: as §1
HL-60 = experiment: Antitumor activity against human HL60 cells after 72 hrs by Calcein AM assay; type: functional, cell-based; conditions: HL-60, 72 h; summary of the method: as §1
B16 = experiment: Antitumor activity against mouse B16 cells after 72 hrs by Calcein AM assay; type: functional, cell-based; conditions: B16, 72 h; summary of the method: as §1
Nicotiana tabacum [7] = experiment: Cytokinin activity in tobacco assessed as stimulation of callus growth at 1 umol/L relative to 6-Benzylaminopurine; type: functional; summary of the method: as §3
Amaranthus [8] = experiment: Cytokinin activity in Amaranthus cotyledons assessed as dark induction of betacyanin synthesis at 0.1 mmol/L relative to 6-Benzylaminopurine; type: functional; summary of the method: as §2

Sequence of Histidine kinase 4 (Arabidopsis thaliana) (Q9C5U0 whole entry): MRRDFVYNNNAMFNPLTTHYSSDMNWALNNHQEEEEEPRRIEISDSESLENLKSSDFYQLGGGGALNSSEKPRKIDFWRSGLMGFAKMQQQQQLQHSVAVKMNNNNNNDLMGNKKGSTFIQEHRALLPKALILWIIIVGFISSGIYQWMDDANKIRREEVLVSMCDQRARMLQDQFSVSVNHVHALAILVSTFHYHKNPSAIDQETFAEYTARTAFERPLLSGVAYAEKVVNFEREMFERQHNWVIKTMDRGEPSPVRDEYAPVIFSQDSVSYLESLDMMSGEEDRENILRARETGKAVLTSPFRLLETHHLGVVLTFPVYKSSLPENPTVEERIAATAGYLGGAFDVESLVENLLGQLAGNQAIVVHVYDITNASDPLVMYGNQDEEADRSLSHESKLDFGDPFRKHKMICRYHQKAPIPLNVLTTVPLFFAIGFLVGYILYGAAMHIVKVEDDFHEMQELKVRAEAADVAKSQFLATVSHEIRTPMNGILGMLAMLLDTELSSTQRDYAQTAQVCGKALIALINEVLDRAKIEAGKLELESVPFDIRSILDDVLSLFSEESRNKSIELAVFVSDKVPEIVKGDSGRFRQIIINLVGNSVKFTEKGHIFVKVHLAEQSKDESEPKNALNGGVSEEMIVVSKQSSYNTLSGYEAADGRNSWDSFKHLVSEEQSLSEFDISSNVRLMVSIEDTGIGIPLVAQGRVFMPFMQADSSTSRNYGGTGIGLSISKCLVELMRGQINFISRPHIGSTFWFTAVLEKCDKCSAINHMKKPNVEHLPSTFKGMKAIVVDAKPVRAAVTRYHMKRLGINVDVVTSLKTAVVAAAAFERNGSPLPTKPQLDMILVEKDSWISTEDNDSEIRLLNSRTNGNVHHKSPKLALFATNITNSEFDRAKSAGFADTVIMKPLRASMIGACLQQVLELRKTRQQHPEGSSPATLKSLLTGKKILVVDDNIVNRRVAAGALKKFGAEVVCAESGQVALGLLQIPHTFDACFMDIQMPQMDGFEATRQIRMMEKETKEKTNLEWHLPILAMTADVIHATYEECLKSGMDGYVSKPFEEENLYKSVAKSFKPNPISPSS

Row | SMILES | IC50 (G-361) | Activity [4] | Activity [5] | IC50 (HOS) | IC50 (K562) | IC50 [6] | IC50 (CCRF-CEM) | IC50 (HL-60) | IC50 (B16) | IC50 [1] | Activity (Amaranthus [2]) | Activity (Triticum aestivum) | Activity (Nicotiana tabacum [3]) | Activity (Nicotiana tabacum [7]) | Activity (Amaranthus [8])
1 | OC[C@H]1O[C@@H](n2cnc3c(NCc4cc(F)c(F)cc4F)ncnc32)[C@H](O)[C@@H]1O |  |  |  |  |  |  |  |  |  |  |  | 99% | 95% |  | 120%
2 | OC[C@H]1O[C@@H](n2cnc3c(NCc4cccc(Cl)c4)ncnc32)[C@H](O)[C@@H]1O | > 167 µM | 2.63% | 0.15% | > 167 µM | 27.7 µM | 26.9 µM | 1.6 µM | 0.75 µM |  | > 167 µM | 139% | 72% | 96% |  | 
3 | COc1cccc(CNc2ncnc3c2ncn3[C@@H]2O[C@H](CO)[C@@H](O)[C@H]2O)c1 |  | 1.12% | 0.14% | > 167 µM | > 167 µM | > 167 µM | 7.6 µM | 4.9 µM | > 167 µM | > 167 µM |  | 209% |  | 92% | 98%
4 | OC[C@H]1O[C@@H](n2cnc3c(NCc4ccc(F)c(F)c4F)ncnc32)[C@H](O)[C@@H]1O | > 167 µM |  |  | > 167 µM | > 167 µM | > 167 µM | 58.2 µM | 13 µM | > 167 µM |  |  | 144% | 94% |  | 95%
5 | OC[C@H]1O[C@@H](n2cnc3c(NCc4ccc(Cl)cc4)ncnc32)[C@H](O)[C@@H]1O | > 167 µM | 0.81% | 0.23% | > 167 µM | 218 µM | > 167 µM | 10.2 µM | 1.7 µM | > 167 µM | > 167 µM | 35% | 104% |  | 46% | 
6 | OC[C@H]1O[C@@H](n2cnc3c(NCc4cccc(Br)c4)ncnc32)[C@H](O)[C@@H]1O | > 167 µM |  |  | > 167 µM | 19.7 µM | > 167 µM | 5 µM | 8 µM | > 167 µM | > 167 µM |  | 89% | 82% |  | 151%
7 | COc1ccc(CNc2ncnc3c2ncn3[C@@H]2O[C@H](CO)[C@@H](O)[C@H]2O)c(OC)c1 |  |  |  | > 167 µM | > 167 µM | > 167 µM | > 167 µM | 39 µM |  |  |  | 30% | 5% |  | 3%
8 | OC[C@H]1O[C@@H](n2cnc3c(NCc4ccccc4)ncnc32)[C@H](O)[C@@H]1O [N6-BENZYLADENOSINE] | > 167 µM | 2.53% | 0.35% | > 167 µM | 5.5 µM | 5.4 µM | 1.4 µM | 0.94 µM | > 167 µM | 39 µM |  |  |  |  | 
9 | OC[C@H]1O[C@@H](n2cnc3c(NCc4ccccc4F)ncnc32)[C@H](O)[C@@H]1O |  | 2.91% | 0.12% | > 167 µM | 33.2 µM | > 167 µM | 4.6 µM | 3.2 µM | > 167 µM | > 167 µM | 96% | 118% |  | 100% | 
10 | OC[C@H]1O[C@@H](n2cnc3c(NCc4ccccc4OC(F)F)ncnc32)[C@H](O)[C@@H]1O | > 167 µM |  |  | > 167 µM | > 167 µM | > 167 µM |  |  |  |  |  | 180% | 89% |  | 81%
11 | OC[C@H]1O[C@@H](n2cnc3c(NCc4ccc(F)cc4Cl)ncnc32)[C@H](O)[C@@H]1O | > 167 µM |  |  | > 167 µM | 15.6 µM | > 167 µM | 20.9 µM | 9 µM | > 167 µM | > 167 µM |  | 165% | 98% |  | 115%

More lines, main results first:

Row | IC50 (G-361) | Activity [4] | Activity [5] | IC50 (HOS) | IC50 (K562) | IC50 [6] | IC50 (CCRF-CEM) | IC50 (HL-60) | IC50 (B16) | SMILES | IC50 [1] | Activity (Amaranthus [2]) | Activity (Triticum aestivum) | Activity (Nicotiana tabacum [3]) | Activity (Nicotiana tabacum [7]) | Activity (Amaranthus [8])
12 | > 167 µM | 0.99% | 0.36% | > 167 µM | 7.6 µM | 15.3 µM | 4 µM | 0.92 µM |  | OC[C@H]1O[C@@H](n2cnc3c(NCc4cccc(F)c4)ncnc32)[C@H](O)[C@@H]1O | 84 µM | 92% | 220% | 91% |  | 
13 |  | 0.02% | 0.04% | > 167 µM | 64 µM | > 167 µM | 14.5 µM | 1.6 µM | > 167 µM | OC[C@H]1O[C@@H](n2cnc3c(NCc4ccccc4Cl)ncnc32)[C@H](O)[C@@H]1O | > 167 µM | 113% | 119% |  | 93% | 
14 | 115 µM | 2.45% | 0.22% | > 167 µM | 156 µM | > 167 µM | > 167 µM | > 167 µM | 19.5 µM | COc1ccc(CNc2ncnc3c2ncn3[C@@H]2O[C@H](CO)[C@@H](O)[C@H]2O)cc1 |  |  | 65.5% |  | 2% | 17%
15 | > 167 µM |  |  | > 167 µM | > 167 µM | > 167 µM | 19.1 µM | 6.4 µM | > 167 µM | Cc1cccc(CNc2ncnc3c2ncn3[C@@H]2O[C@H](CO)[C@@H](O)[C@H]2O)c1 | > 167 µM | 96% | 143% |  | 90% | 
16 | > 167 µM |  |  | > 167 µM | 18 µM | 6.9 µM | 0.9 µM | 15 µM | > 167 µM | Cc1cccc(CNc2ncnc3c2ncn3[C@@H]2O[C@H](CO)[C@@H](O)[C@H]2O)c1O |  |  |  | 5% |  | 55%
17 | > 167 µM | 7.67% | 0.39% | 13.2 µM | 2.7 µM | 21 µM | 1.25 µM | 1.2 µM |  | OC[C@H]1O[C@@H](n2cnc3c(NCc4ccc(F)cc4)ncnc32)[C@H](O)[C@@H]1O | 44.3 µM | 71% | 148% |  | 100% | 
